The values below come from ChEMBL document CHEMBL6134900 (J Med Chem, 2025).

The assay relates to NCI-H2030. Description: Antitumor activity against human NCI-H2030 cells harboring KRAS G12C mutant/SMARCA4 mutant assessed as cell growth inhibition incubated for 7 days by Incucyte S3 analysis. The assay is classed as functional, cell-based. The settings on record: time 7.0 day. In a few lines: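 H2030 cells plated at 500 per well and grown overnight at 37 °C. Treated with 3-fold dilutions of sotorasib, test agent, or both. Confluency imaged every 4 h for 7 days on IncuCyte S3. Synergy scored as Bliss/Lowe consensus, >10 taken as synergy.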

In the case of `C=CC(=O)N1CCN(c2nc(=O)n(-c3c(C)ccnc3C(C)C)c3nc(-c4c(O)cccc4F)c(F)cc23)[C@@H](C)C1`, the Activity entry is recorded as “Active; Minimal Inhibition Observed”.
